Measurements from ChEMBL document CHEMBL3272224, “Synthesis and hypotensive activity of N-alkyl-N"-cyano-N'-pyridylguanidines” (J Med Chem, 1978).
Active and inactive are the calls of the source. The calls are words filed in the database; no cut-off is given here.

How the values were obtained:
Rattus norvegicus [1] = test: Toxicity in rat assessed as change in cardiac noradrenaline level at 0.1 mg/kg; format: organism-based, Heart; parameters: dose 0.1 mg/kg; conditions: in vivo
Procedure, shortened: (§1)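 Rats were given single or repeated (5 days) administration, and cardiac noradrenaline levels were measured.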

Rattus norvegicus [2] = test: Toxicity in rat assessed as change in cardiac noradrenaline level at 0.1 mg/kg for 5 days; format: organism-based, Heart; parameters: dose 0.1 mg/kg; conditions: in vivo, 120 h; procedure, shortened: as §1
Rattus norvegicus [3] = species: Rattus norvegicus; test: Toxicity in rat assessed as effect on contraction of nictitating membranes by preganglionic stimulation; format: organism-based, Nictitating membrane; conditions: in vivo
[4] = Toxicity in po dosed mouse assessed as mortality after 7 days; conditions: in vivo
[5] = Toxicity in po dosed Sprague-Dawley rat assessed as mortality after 7 days; format: organism-based; conditions: in vivo
Rattus norvegicus [6] = test: Hypotensive activity in spontaneously hypertensive Wistar-Okamoto rat assessed as maximum change in mean blood pressure at 2.5 mg/kg, po relative to control; format: functional
Procedure, shortened: (§2)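 Spontaneously hypertensive Wistar-Okamoto rats, five per dose, received compound orally, dissolved or suspended in 0.5% carboxymethylcellulose. Blood pressure was measured indirectly by tail cuff in restrained conscious rats before dosing and at 2, 4, 6, 8, 12 and 24 h. Maximum change was measured after a single administration and given as mean ± error.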

Rattus norvegicus [7] = test: Hypotensive activity in spontaneously hypertensive Wistar-Okamoto rat assessed as maximum change in mean blood pressure at 1 mg/kg, po relative to control; format: functional; procedure, shortened: as §2
Rattus norvegicus [8] = test: Hypotensive activity in spontaneously hypertensive Wistar-Okamoto rat assessed as time required for persistence of hypotensive effect at 2.5 mg/kg, po; format: functional
Procedure, shortened: (§3)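 SHR (Wistar-Okamoto), five per dose, were given an oral dose in 0.5% carboxymethylcellulose. Indirect cuff pressure in restrained conscious rats was read before dosing and at 2, 4, 6, 8, 12 and 24 h. Duration (h) was scored while pressure remained 15 mmHg or more below the initial reading.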

Rattus norvegicus [9] = test: Hypotensive activity in spontaneously hypertensive Wistar-Okamoto rat assessed as time required for persistence of hypotensive effect at 1 mg/kg, po; format: functional; procedure, shortened: as §3
Canis familiaris [10] = test: Hypotensive activity in conscious renal hypertensive dog assessed as maximum change in mean blood pressure at 0.5 mg/kg, po measured for 8 hrs relative to control; format: functional, Canis lupus familiaris
Procedure, shortened: (§4)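 Renal hypertensive dogs, conscious, dosed orally in soft gelatin capsules, three dogs per dose. Mean blood pressure was taken indirectly with an Arteriosonde, standing animals in a semi-insonorized room, just before dosing and then hourly for 8 h. Maximum change was measured after a single administration and given as mean ± error.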

Canis familiaris [11] = test: Hypotensive activity in conscious renal hypertensive dog assessed as maximum change in mean blood pressure at 1 mg/kg, po measured for 8 hrs relative to control; format: functional, Canis lupus familiaris; procedure, shortened: as §4
Canis familiaris [12] = test: Hypotensive activity in conscious renal hypertensive dog assessed as time required for persistence of hypotensive effect at 0.5 mg/kg, po measured for 8 hrs; format: functional, Canis lupus familiaris
Procedure, shortened: (§5)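 Conscious renal hypertensive dogs received single oral doses in soft gelatin capsules, three per dose. Indirect standing blood pressure was read before dosing and hourly to 8 h. Duration (h) was the time the pressure stayed 15 mmHg or more below the initial value, which was taken as persistence of the hypotensive effect.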

Canis familiaris [13] = test: Hypotensive activity in conscious renal hypertensive dog assessed as time required for persistence of hypotensive effect at 1 mg/kg, po measured for 8 hrs; format: functional, Canis lupus familiaris; procedure, shortened: as §5
Rattus norvegicus [14] = test: Hypotensive activity in po dosed spontaneously hypertensive Wistar-Okamoto rat assessed as dose required to cause 30 mmHg fall of blood pressure administered for 5 days; format: functional; conditions: 120 h, read-out: MED
Rattus norvegicus [15] = test: Hypotensive activity in spontaneously hypertensive Wistar-Okamoto rat assessed as maximum change in mean blood pressure at 0.01 mg/kg, po relative to control; format: functional; procedure, shortened: as §2
Rattus norvegicus [16] = test: Hypotensive activity in spontaneously hypertensive Wistar-Okamoto rat assessed as maximum change in mean blood pressure at 0.05 mg/kg, po relative to control; format: functional; procedure, shortened: as §2
Rattus norvegicus [17] = test: Hypotensive activity in spontaneously hypertensive Wistar-Okamoto rat assessed as maximum change in mean blood pressure at 0.1 mg/kg, po relative to control; format: functional; procedure, shortened: as §2
Rattus norvegicus [18] = test: Hypotensive activity in spontaneously hypertensive Wistar-Okamoto rat assessed as time required for persistence of hypotensive effect at 0.01 mg/kg, po; format: functional; procedure, shortened: as §3
Rattus norvegicus [19] = test: Hypotensive activity in spontaneously hypertensive Wistar-Okamoto rat assessed as time required for persistence of hypotensive effect at 0.05 mg/kg, po; format: functional; procedure, shortened: as §3
Rattus norvegicus [20] = test: Hypotensive activity in spontaneously hypertensive Wistar-Okamoto rat assessed as time required for persistence of hypotensive effect at 0.1 mg/kg, po; format: functional; procedure, shortened: as §3
Canis familiaris [21] = test: Hypotensive activity in conscious renal hypertensive dog assessed as maximum change in mean blood pressure at 0.05 mg/kg, po measured for 8 hrs relative to control; format: functional, Canis lupus familiaris; procedure, shortened: as §4
Canis familiaris [22] = test: Hypotensive activity in conscious renal hypertensive dog assessed as maximum change in mean blood pressure at 0.1 mg/kg, po measured for 8 hrs relative to control; format: functional, Canis lupus familiaris; procedure, shortened: as §4
Canis familiaris [23] = test: Hypotensive activity in conscious renal hypertensive dog assessed as time required for persistence of hypotensive effect at 0.05 mg/kg, po measured for 8 hrs; format: functional, Canis lupus familiaris; procedure, shortened: as §5
Canis familiaris [24] = test: Hypotensive activity in conscious renal hypertensive dog assessed as time required for persistence of hypotensive effect at 0.1 mg/kg, po measured for 8 hrs; format: functional, Canis lupus familiaris; procedure, shortened: as §5
Rattus norvegicus [25] = test: Hypotensive activity in po dosed spontaneously hypertensive Wistar-Okamoto rat relative to guancydine; format: functional
Felis catus = species: Felis catus; test: Hypotensive activity in decerebrated cat; format: functional, organism-based

| SMILES | LD50 at 168 h [4] | minimal effective dose (Rattus norvegicus [14]) | other results |
| --- | --- | --- | --- |
| CCC(C)(C)NC(=NC#N)Nc1cccnc1 | > 1000 mg/kg | – | Activity (Rattus norvegicus [1]): Non-toxic; Activity (Rattus norvegicus [2]): Non-toxic; Activity (Rattus norvegicus [3]): Non-toxic; LD50 at 168 h [5]: 14 mg/kg |
| NNc1nncc2ccccc12 [HYDRALAZINE] | – | – | LD50 at 168 h [5]: 107 mg/kg; Activity (Rattus norvegicus [6]): -64 mmHg; Activity (Rattus norvegicus [7]): -36 mmHg; Time (Rattus norvegicus [8]): >8 h; Time (Rattus norvegicus [9]): 4 h; Activity (Canis familiaris [10]): -21 mmHg; Activity (Canis familiaris [11]): -42 mmHg; Time (Canis familiaris [12]): 2 h; Time (Canis familiaris [13]): 6 h |
| CCC(C)(C)/N=C(\NC#N)Nc1cccnc1 | – | 0.1 mg/kg | Activity (Rattus norvegicus [15]): -27 mmHg; Activity (Rattus norvegicus [16]): -72 mmHg; Activity (Rattus norvegicus [17]): >-100 mmHg; Time (Rattus norvegicus [18]): 2 h; Time (Rattus norvegicus [19]): 4 h; Time (Rattus norvegicus [20]): 4 h; Activity (Canis familiaris [21]): -41 mmHg; Activity (Canis familiaris [22]): -69 mmHg; Time (Canis familiaris [23]): 4 h; Time (Canis familiaris [24]): >6 h; fold change (FC) (Rattus norvegicus [25]): 100; Activity (Felis catus): Active |
| CCC(C)(C)/N=C(\Nc1cccnc1)Nc1nccs1 | > 1000 mg/kg | 20 mg/kg | – |
| N#CN/C(=N\CC1CCCO1)Nc1cccnc1 (centres undefined) | > 1000 mg/kg | 50 mg/kg | – |
| CC(C)(C)N/C(=N\C#N)NCc1ccccn1 | 600 mg/kg | > 20 mg/kg | – |
| CC(C)(C)N/C(=N\C#N)NCc1cccnc1 | > 1000 mg/kg | 2.5 mg/kg | – |
| COc1ccc(/N=C(\NC#N)NC(C)(C)C)c(OC)n1 | > 1000 mg/kg | > 50 mg/kg | – |
| CC(C)CC(C)/N=C(\NC#N)Nc1ccncc1 (centres undefined) | 1000 mg/kg | 35 mg/kg | – |
| Cc1cc(C)nc(N/C(=N/C(C)(C)C)NC#N)c1 | > 1000 mg/kg | > 50 mg/kg | – |
| CCC(CC)/N=C(\NC#N)Nc1ccncc1 | 200 mg/kg | 2.5 mg/kg | – |
| CCC(C)(C)/N=C(\NC#N)Nc1c(C)cc(C)nc1C | 800 mg/kg | > 25 mg/kg | – |
| CC(C)C(=O)N(/C(=N\C#N)Nc1cccnc1)C(C)(C)C | > 1000 mg/kg | 10 mg/kg | – |
| N#CN/C(=N\C1CCCC1)Nc1cccnc1 | 1000 mg/kg | 20 mg/kg | – |
| CCC/N=C(\NC#N)Nc1cccnc1 | > 1000 mg/kg | 20 mg/kg | – |
| CC(C)(C)/N=C(\NC#N)Nc1cncc(Br)c1 | 600 mg/kg | 0.5 mg/kg | – |
| CCC(C)(C)N/C(=N\C#N)Nc1cc(-c2ccc(Cl)cc2)nn1C | > 1000 mg/kg | 50 mg/kg | – |
| CCCCC(CC)C/N=C(\NC#N)Nc1cccnc1 (centres undefined) | > 1000 mg/kg | > 50 mg/kg | – |
| N#C/N=C(/Nc1ccncc1)NC12CC3CC(CC(C3)C1)C2 | > 1000 mg/kg | 5 mg/kg | – |
| CCC(C)C(C)/N=C(\NC#N)Nc1ccncc1 (centres undefined) | 250 mg/kg | 8 mg/kg | – |
| N#CNC(=N)Nc1cccnc1 | > 1000 mg/kg | 50 mg/kg | – |
| CCCCCCC/N=C(\NC#N)Nc1cccnc1 | > 1000 mg/kg | > 50 mg/kg | – |

| SMILES | LD50 at 168 h [4] | minimal effective dose (Rattus norvegicus [14]) | other results |
| --- | --- | --- | --- |
| CC(C)CCCC(C)N/C(=N\C#N)Nc1ccncc1 (centres undefined) | > 1000 mg/kg | 50 mg/kg | – |
| CCn1nc(C)cc1N/C(=N/C#N)NC(C)(C)C | > 1000 mg/kg | 10 mg/kg | – |
| CCC(C)(CC)/N=C(\NC#N)Nc1cccnc1 | > 1000 mg/kg | 0.5 mg/kg | – |
| CC(C)(C)CC(C)(C)/N=C(\NC#N)Nc1ccncc1 | > 1000 mg/kg | 50 mg/kg | – |
| C/N=C(\NC#N)Nc1cccnc1 | > 1000 mg/kg | > 50 mg/kg | – |
| CC(C)(C)/N=C(\NC#N)Nc1ccncc1 | > 1000 mg/kg | 2.5 mg/kg | – |
| CCC(/N=C(\NC#N)Nc1ccncc1)C(C)C (centres undefined) | 600 mg/kg | 5 mg/kg | – |
| CC(C)(C)/N=C(\NC#N)Nc1ccc(Cl)nc1Cl | > 1000 mg/kg | > 50 mg/kg | – |
| CC(C)(C)C/N=C(\NC#N)Nc1ccncc1 | 600 mg/kg | 5 mg/kg | – |
| CCC(C)(C)N/C(=N\c1cnccn1)Nc1cccnc1 | 800 mg/kg | 25 mg/kg | – |
| N#CN/C(=N\C1CCCCC1)Nc1cccnc1 | > 1000 mg/kg | 20 mg/kg | – |
| CCC(C)(C)N/C(=N\C#N)Nc1ccc[n+](C)c1.[I-] | > 1000 mg/kg | 20 mg/kg | – |
| CC(C)(C)/N=C(\NC#N)Nc1cccnc1Cl | > 1000 mg/kg | 5 mg/kg | – |
| CCN(CC)CC/N=C(\NC#N)Nc1cccnc1 | 250 mg/kg | > 8 mg/kg | – |
| CC(C)(C)/N=C(\NC#N)Nc1ccccn1 | 600 mg/kg | > 20 mg/kg | – |
| CCC(C)(C)N/C(=N\c1ncccn1)Nc1cccnc1.Cl | 1000 mg/kg | > 35 mg/kg | – |
| Cc1noc(C)c1N/C(=N/C#N)NC(C)(C)C | > 1000 mg/kg | 10 mg/kg | – |
| N#CN/C(=N\C1CCCCCCC1)Nc1ccncc1 | 600 mg/kg | > 20 mg/kg | – |
| N#CN/C(=N\CCc1ccccc1)Nc1cccnc1 | > 1000 mg/kg | 50 mg/kg | – |
| N#C/N=C(/Nc1cccnc1)NC12CC3CC(CC(C3)C1)C2 | > 1000 mg/kg | 50 mg/kg | – |
| CC(/N=C(\NC#N)Nc1ccncc1)c1ccccc1 (centres undefined) | 600 mg/kg | 10 mg/kg | – |
| N#CN/C(=N\C1CC1)Nc1cccnc1 | > 1000 mg/kg | 20 mg/kg | – |
